Experimental data reported in publication PMC10213863 (Cell Reports Medicine, 2023).

Experiments:
TLR5 = TLR5 (Homo sapiens, UniProt O60602); test: Human PBMC cytokine secretion, TLR5 agonist; assay type: cell-based; conditions: human PBMCs; up to 10 μM; n = 5 donors, data not shown
How it was run: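 Human PBMCs were pre-incubated 30 min with test compound, then stimulated with the respective TLR or IL-1R agonist at doses from earlier work. Cytokines in supernatants were quantified by immunoassay. Viability across the dose range was checked by CellTiter-Glo.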

TLR2/6 = TLR2/6 (Homo sapiens, UniProt O60603+Q9Y2C9); test: Ramos Blue reporter B cell line, FSL-1 stimulation; assay type: cell-based; conditions: Ramos cells; up to 10 μM; n = 4, data not shown
Chain of TLR2/6 (O60603 21-784): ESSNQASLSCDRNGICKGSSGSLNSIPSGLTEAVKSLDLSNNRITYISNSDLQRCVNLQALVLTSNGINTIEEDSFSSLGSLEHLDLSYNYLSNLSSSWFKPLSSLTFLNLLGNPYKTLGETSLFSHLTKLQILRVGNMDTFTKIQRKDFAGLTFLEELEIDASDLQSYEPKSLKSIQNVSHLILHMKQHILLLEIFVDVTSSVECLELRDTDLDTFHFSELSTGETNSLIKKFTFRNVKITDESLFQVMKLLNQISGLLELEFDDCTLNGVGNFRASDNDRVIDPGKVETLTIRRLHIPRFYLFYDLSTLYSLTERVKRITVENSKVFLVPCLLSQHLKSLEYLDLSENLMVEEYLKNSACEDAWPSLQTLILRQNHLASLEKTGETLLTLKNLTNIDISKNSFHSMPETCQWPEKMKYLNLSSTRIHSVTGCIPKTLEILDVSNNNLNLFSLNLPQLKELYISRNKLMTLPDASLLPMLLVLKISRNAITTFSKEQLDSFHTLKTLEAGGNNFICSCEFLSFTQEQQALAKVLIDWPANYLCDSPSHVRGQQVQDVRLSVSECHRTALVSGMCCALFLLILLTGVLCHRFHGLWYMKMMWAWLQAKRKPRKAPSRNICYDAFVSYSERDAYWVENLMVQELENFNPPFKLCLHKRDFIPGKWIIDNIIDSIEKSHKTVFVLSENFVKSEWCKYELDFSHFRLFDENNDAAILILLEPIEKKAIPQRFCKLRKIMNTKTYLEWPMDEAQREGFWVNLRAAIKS
Chain of TLR2/6 (Q9Y2C9 32-796): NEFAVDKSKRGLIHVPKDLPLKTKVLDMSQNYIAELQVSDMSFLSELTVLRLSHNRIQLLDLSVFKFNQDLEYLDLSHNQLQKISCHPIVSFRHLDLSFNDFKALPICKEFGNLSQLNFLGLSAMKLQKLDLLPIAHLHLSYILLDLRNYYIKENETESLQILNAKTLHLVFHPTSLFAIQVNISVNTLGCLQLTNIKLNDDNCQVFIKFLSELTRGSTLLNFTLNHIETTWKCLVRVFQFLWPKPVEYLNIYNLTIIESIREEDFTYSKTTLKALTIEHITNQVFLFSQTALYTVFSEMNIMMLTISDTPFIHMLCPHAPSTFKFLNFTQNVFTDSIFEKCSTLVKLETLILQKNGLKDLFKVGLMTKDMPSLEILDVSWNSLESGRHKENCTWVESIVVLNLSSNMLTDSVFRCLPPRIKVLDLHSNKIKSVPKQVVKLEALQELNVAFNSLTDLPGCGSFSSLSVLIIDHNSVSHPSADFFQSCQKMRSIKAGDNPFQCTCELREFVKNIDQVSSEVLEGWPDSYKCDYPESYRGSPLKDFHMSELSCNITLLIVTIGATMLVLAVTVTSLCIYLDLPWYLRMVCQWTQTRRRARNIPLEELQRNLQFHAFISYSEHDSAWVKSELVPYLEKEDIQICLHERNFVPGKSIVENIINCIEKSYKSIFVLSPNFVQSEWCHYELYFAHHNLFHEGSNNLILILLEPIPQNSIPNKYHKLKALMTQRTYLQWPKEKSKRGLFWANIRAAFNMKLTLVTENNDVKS
How it was run: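 Ramos Blue B reporter cells were pre-treated 30 min at 37°C, 5% CO2 with increasing concentrations of test compound or 0.25% v/v DMSO. They were then stimulated with the respective agonist, and reporter activity was read.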

TLR7 [1] = target: T1, TLR7 (Mus musculus, UniProt P58681); test: Ex vivo PD marker CD69 on B cells vs MHV370 blood exposure in NZB/W F1 mice
T1 sequence (P58681 27-1050): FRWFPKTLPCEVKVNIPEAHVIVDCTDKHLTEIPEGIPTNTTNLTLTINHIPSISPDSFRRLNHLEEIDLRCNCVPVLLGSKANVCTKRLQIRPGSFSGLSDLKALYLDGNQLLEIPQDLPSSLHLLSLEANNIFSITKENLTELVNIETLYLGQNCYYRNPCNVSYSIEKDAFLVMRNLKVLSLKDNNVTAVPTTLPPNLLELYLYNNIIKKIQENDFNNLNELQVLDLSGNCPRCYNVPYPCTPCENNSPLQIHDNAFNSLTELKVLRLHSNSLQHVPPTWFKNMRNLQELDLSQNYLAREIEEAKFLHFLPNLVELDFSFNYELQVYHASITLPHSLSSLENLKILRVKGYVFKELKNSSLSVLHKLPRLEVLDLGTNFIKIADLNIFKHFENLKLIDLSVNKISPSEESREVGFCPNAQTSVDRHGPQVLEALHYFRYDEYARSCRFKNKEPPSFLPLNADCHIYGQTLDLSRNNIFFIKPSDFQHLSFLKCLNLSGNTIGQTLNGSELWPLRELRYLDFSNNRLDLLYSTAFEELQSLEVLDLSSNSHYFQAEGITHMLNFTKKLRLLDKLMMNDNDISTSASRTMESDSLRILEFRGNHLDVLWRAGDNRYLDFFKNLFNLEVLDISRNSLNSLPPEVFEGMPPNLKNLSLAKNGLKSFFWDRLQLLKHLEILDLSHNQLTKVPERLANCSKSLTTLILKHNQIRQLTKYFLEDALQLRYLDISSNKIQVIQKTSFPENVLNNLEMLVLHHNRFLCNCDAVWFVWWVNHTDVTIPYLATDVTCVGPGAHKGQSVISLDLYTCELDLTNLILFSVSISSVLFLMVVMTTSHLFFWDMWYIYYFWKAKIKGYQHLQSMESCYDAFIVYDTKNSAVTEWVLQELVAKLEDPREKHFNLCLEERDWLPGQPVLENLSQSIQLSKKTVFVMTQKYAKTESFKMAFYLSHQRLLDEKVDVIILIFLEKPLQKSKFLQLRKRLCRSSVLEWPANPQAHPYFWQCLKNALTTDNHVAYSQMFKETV
How it was run: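 NZB/W F1 mice were dosed with test compound in food. Anticoagulated whole blood was diluted 1:1 in RPMI1640 and stimulated with 0.07 μg/mL R848 or medium at 37°C, 5% CO2. CD69 MFI on CD19+ B cells was read by flow cytometry. Drug concentration in whole blood was measured by LC-MS/MS.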

[2] = test system: PMA-mediated ROS secretion from neutrophils; test: Human neutrophil ROS production, PMA stimulation; assay type: cell-based
How it was run: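 Cells were pre-treated 30 min with increasing concentrations of test compound or 0.1% v/v DMSO. They were then stimulated 30 min at 37°C, 5% CO2 with TL8-506 or PMA (50 ng/mL). ROS was detected with 2 μM dihydrorhodamine for 15 min at 37°C and read by flow cytometry. Signals were normalized to vehicle; viability was checked by CellTiter-Glo.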

TLR7 [3] = target: T2, TLR7 (Homo sapiens, UniProt Q9NYK1); test: Isolated human pDC assay, ssRNA-driven IFN-α; assay type: cell-based; conditions: fixed dose of MHV370
T2 sequence (Q9NYK1 27-1049): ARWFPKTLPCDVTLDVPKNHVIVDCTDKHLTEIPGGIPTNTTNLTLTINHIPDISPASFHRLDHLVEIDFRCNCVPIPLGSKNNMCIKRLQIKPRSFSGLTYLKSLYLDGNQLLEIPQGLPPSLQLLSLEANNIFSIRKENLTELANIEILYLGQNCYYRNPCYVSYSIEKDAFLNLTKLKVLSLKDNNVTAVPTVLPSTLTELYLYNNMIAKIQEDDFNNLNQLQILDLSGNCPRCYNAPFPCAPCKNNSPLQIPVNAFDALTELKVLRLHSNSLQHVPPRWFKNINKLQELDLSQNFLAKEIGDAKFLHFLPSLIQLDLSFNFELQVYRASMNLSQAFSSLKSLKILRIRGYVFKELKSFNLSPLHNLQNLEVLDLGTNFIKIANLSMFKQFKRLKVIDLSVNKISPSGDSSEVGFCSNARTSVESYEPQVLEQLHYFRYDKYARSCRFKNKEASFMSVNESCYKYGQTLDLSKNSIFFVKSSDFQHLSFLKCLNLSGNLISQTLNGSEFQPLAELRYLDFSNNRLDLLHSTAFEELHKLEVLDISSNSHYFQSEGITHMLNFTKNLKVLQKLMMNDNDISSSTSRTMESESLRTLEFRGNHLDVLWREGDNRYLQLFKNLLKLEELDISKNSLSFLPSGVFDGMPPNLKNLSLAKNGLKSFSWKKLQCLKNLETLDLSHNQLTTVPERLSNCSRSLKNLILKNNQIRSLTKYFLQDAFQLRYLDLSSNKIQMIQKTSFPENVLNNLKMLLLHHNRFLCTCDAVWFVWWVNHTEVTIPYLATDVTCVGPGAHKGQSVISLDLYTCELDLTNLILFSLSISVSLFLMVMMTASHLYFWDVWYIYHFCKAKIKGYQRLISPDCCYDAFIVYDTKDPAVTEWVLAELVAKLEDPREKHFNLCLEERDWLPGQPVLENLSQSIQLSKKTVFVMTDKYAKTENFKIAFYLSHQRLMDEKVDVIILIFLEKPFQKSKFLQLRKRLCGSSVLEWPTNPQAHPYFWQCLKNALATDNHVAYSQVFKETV
How it was run: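 pDCs were negatively enriched from PBMCs and resuspended in RPMI1640 with 10 ng/mL recombinant human IL-3. They were pre-treated 30 min with test compound or 0.25% v/v DMSO. Stimulation was 20 h at 37°C, 5% CO2 with ssRNA40 (10 μg/mL plus 25 μg/mL DOTAP) or ODN2216 (0.3 μM). IFN-α in supernatants was read by AlphaLisa; viability by CellTiter-Glo.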

Chain of TLR5 (O60602 21-858): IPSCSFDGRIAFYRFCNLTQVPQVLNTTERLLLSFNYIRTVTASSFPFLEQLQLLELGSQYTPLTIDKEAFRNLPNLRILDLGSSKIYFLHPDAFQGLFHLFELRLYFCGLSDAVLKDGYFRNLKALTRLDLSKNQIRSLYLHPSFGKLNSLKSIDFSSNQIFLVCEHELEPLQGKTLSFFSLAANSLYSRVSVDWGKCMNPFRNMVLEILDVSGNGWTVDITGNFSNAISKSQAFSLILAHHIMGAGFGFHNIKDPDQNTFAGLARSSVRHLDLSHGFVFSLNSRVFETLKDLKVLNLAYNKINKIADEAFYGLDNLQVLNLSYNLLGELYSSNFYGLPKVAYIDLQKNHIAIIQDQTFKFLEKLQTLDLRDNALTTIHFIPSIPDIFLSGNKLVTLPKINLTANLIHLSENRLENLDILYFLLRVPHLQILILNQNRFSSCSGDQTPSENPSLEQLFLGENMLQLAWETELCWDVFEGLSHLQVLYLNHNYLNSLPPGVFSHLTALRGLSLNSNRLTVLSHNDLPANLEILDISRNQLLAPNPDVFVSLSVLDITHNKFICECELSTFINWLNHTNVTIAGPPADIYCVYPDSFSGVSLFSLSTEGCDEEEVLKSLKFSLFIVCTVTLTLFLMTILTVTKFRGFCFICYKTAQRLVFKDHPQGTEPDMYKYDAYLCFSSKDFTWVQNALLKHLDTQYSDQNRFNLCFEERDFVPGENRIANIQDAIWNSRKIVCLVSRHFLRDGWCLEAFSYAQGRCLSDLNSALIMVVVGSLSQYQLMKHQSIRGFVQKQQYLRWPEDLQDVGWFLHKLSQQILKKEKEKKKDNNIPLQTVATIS

With Cc1cc(N2CCc3c(c(C)nn3CC34CCC(NC(=O)[C@@H]5COCCN5)(CC3)CC4)C2)c2cnn(C)c2n1 [MHV370, (S)-N-(4-((5-(1,6-dimethyl-1H-pyrazolo[3,4-b]pyridin-4-yl)-3-methyl-4,5,6,7-tetrahydro-1H-pyrazolo[4,3-c]pyridin-1-yl)methyl)bicyclo[2.2.2]octan-1-yl)morpholine-3-carboxamide] as the molecule, how does the “interference with cytokine secretion, TLR5 agonist” value (TLR5) read?
Its value is “did not significantly interfere”.

What about the “interference with TLR2/6-driven activity” value (TLR2/6) of the same molecule?
The value was “did not interfere”.

What about the IC50 (TLR7 [1]) of the same molecule?
The IC50 was 35 nM.

And the “block of ROS production, PMA stimulation” value [2]?
Its value is “but not with phorbol myristate acetate”.

What about the “ssRNA-driven IFN-α responses from pDCs” value (TLR7 [3]) of the same molecule?
The value was “blocked”.
